Screening data from PubChem.
An excerpt weighted towards active compounds, which were near 2.9% of everything screened.
OX1R antag-1: OX1R (human) antagonism; O43613; OX1R-expressing cells, FRET antagonist read-out; inhibition, % at 6.6 µM; 1.8% of 330,000 active; AID 485270; in the data active = inhibition mostly above about 38%, no sharp cut-off; inactive = mostly below about 40%;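 also: 0% = agonist challenge alone and 100% = reference antagonist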
Target sequence (O43613 whole entry, looked up): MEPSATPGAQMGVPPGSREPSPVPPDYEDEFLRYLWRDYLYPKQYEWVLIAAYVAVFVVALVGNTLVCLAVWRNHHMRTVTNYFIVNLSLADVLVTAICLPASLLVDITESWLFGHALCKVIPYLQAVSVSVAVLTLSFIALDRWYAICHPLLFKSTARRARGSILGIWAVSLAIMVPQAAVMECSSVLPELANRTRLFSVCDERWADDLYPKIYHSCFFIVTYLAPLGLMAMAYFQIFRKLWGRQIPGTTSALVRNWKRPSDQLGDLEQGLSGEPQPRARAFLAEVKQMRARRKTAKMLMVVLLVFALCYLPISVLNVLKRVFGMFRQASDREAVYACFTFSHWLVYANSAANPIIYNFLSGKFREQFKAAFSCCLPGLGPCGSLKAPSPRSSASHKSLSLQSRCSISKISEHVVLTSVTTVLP
M1 ag parental: nonselective activator or artifact in parental CHO-K1 cells; Fluo-8 calcium fluorescence; scaled to maximal ATP response, vehicle zero; activation, % at 3 µM; 0.48% of 360,000 active; in the data active = activation above about 15%;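 also: untransfected CHO-K1 host cells lacking M1 receptor as counterscreen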
OX1R antag-2: blocks the human orexin 1 receptor. 0.43% of 330,000 active. inhibition, % at 5 µM. CHO/OX1R cells, Fluo-8 calcium fluorescence, orexin A;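 active = inhibition above its plate's threshold, mean inhibition of all tested compounds on the plate plus 3 SD, cut at about 37% in these data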;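 also: 0% = orexin A challenge wells and 100% = SB-334867-A antagonist wells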
CHO-K1 Ca PAM: nonselective activator or artifact in parental CHO-K1 calcium assay; ATP EC20, Fluo-8 calcium fluorescence; 0% at ATP EC20, 100% at ATP max; activation, % at 3 µM; 0.02% of 360,000 active;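 active = activation above the run cutoff, the mean activation of all test compounds plus 3 SD, cut at about 40% in these data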;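 also: peak over basal fluorescence ratio in a 140 s read after ATP addition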
CHO-K1 Ca antag: M1 antagonist counterscreen hit in parental CHO-K1 cells | ATP-induced calcium, Fluo-8 fluorescence | inhibition, % at 3 µM | 0.6% of 360,000 active | AID 602250;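 active = inhibition above a per-plate cutoff, the plate's mean sample inhibition plus 3 SD, cut at about 24% in these data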;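 also: 0% = DMSO plus EC80 ATP and 100% = DMSO alone without ATP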
CHO parental Ca: signal in parental CHO cells, OX1R antagonist counter-screen | 0.63% of 330,000 active | inhibition, % at 5.6 µM | parental CHO-K1, ATP-induced calcium, Fluo-8 fluorescence;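 active = inhibition above that plate's mean sample inhibition plus 3 SD, cut at about 26% in these data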;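 also: 0% = ATP-challenged DMSO wells and 100% = DMSO wells without ATP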
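Material – parental CHO cells · Reagent – ATP stimulus · Compound – single nominal dose of 5.6 µM per compound · Detection – Fluo-8 fluorescence · Read-out basis – percent inhibition of calcium signal · Controls – ATP-challenged DMSO wells low, unchallenged DMSO wells high · Repeats – no replicates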
An asterisk follows results filed as active.

COC(=O)C1=C(c2ccc(F)cc2OCc2ccccc2)C[C@@H]2CC[C@H]1N2C(=O)NCc1ccc(F)cc1 was read as OX1R antag-1 13, M1 ag parental 0, OX1R antag-2 -3, CHO-K1 Ca PAM 16, CHO-K1 Ca antag -10 and CHO parental Ca -24.
For CCOc1ccc(-n2c(O)c(/C=C3\C=Nc4ccccc43)c(=O)[nH]c2=O)cc1 the results were OX1R antag-1 11, M1 ag parental 0, OX1R antag-2 -23, CHO-K1 Ca PAM -4, CHO-K1 Ca antag -2 and CHO parental Ca -5.
Screening Cc1nc2ccccc2c(=O)n1-c1cccc(C(F)(F)F)c1 returned OX1R antag-1 9, M1 ag parental 7, OX1R antag-2 -7, CHO-K1 Ca PAM 4, CHO-K1 Ca antag 11 and CHO parental Ca -8.
Screening Cc1nc2cc(C(F)(F)F)ccc2n1C1CCN(Cc2nnnn2Cc2cccs2)CC1 returned OX1R antag-1 -1, M1 ag parental 2, OX1R antag-2 43*, CHO-K1 Ca PAM 9, CHO-K1 Ca antag -6 and CHO parental Ca 61*.
`CCOC(=O)c1cc2c(cn1)[nH]c1ccccc12` gave OX1R antag-1 64*, M1 ag parental 0, OX1R antag-2 8, CHO-K1 Ca PAM 11, CHO-K1 Ca antag -6 and CHO parental Ca -4.
For CN1/C(=C\C=Nc2ccccc2)C(C)(C)c2ccccc21 the results were OX1R antag-1 17, M1 ag parental 1, OX1R antag-2 18, CHO-K1 Ca PAM -18, CHO-K1 Ca antag 4 and CHO parental Ca 27.
Screening CCN(CC)S(=O)(=O)c1ccc(N=Cc2c(O)n(-c3ccccc3)c(=O)[nH]c2=O)cc1 returned OX1R antag-1 40, M1 ag parental 0, OX1R antag-2 -25, CHO-K1 Ca PAM 1, CHO-K1 Ca antag 1 and CHO parental Ca -5.
`O=C(CSC1c2ccccc2-c2ccccc21)N/N=C/c1ccccc1C(=O)O` gave OX1R antag-1 54*, M1 ag parental 0, OX1R antag-2 -1, CHO-K1 Ca PAM 21, CHO-K1 Ca antag -8 and CHO parental Ca 5.
Screening CN(C)CC1CSCCC1(O)c1cccc(Cl)c1 (centres undefined) returned OX1R antag-1 1, M1 ag parental 1, OX1R antag-2 -2, CHO-K1 Ca PAM 24, CHO-K1 Ca antag -8 and CHO parental Ca -5.
[O-]c1ccccc1-[n+]1c(-c2ccccc2)cc(-c2ccccc2)cc1-c1ccccc1 was read as OX1R antag-1 16, M1 ag parental 0, OX1R antag-2 45, CHO-K1 Ca PAM 23, CHO-K1 Ca antag -23 and CHO parental Ca 48*.
Screening O=c1c2ccccc2nc(-c2ccccc2)n1-c1ccncc1 returned OX1R antag-1 12, M1 ag parental 0, OX1R antag-2 -8, CHO-K1 Ca PAM -4, CHO-K1 Ca antag 31* and CHO parental Ca -13.
For CC1(C)C[C@H]2C=C(C=O)[C@]3(C=O)C[C@]3(C)[C@H]2C1 the results were OX1R antag-1 6, M1 ag parental 1, OX1R antag-2 40*, CHO-K1 Ca PAM -3, CHO-K1 Ca antag 5 and CHO parental Ca 69*.
Screening C[N+]1=C(/C=C/Nc2ccccc2)C(C)(C)c2ccccc21 returned OX1R antag-1 6, M1 ag parental 0, OX1R antag-2 22, CHO-K1 Ca PAM 2, CHO-K1 Ca antag 17 and CHO parental Ca 44.
For Oc1c(Br)c(Br)c(Br)c(Br)c1Br the results were OX1R antag-1 37*, M1 ag parental 6, OX1R antag-2 7, CHO-K1 Ca PAM -11, CHO-K1 Ca antag -11 and CHO parental Ca -7.
CCCCCCn1c(O)c(C=NCCN2CCCCC2)c(=O)[nH]c1=O was read as OX1R antag-1 5, M1 ag parental 0, OX1R antag-2 -17, CHO-K1 Ca PAM 21, CHO-K1 Ca antag -3 and CHO parental Ca -12.
`NNc1n[nH]c(=S)n1N` gave OX1R antag-1 61*, M1 ag parental 0, OX1R antag-2 5, CHO-K1 Ca PAM 16, CHO-K1 Ca antag -10 and CHO parental Ca 5.
CN(C)/C=C1/C(=O)NC(=O)N(CCNc2ncc(C(F)(F)F)cc2Cl)C1=O was read as OX1R antag-1 1, M1 ag parental 0, OX1R antag-2 -19, CHO-K1 Ca PAM 5, CHO-K1 Ca antag 1 and CHO parental Ca -17.
